Bioassay records from PubChem.
In the library only some 3.5% were active in any assay of this set; here they are far more common.
MrgX1 antag: human MrgX1 receptor antagonism, primary screen | Q96LB2 | MRGX1-HEK293 calcium flux, Fluo-4, BAM8-22 antagonism; hits give low values | B-score at 10 µM | actives 1.3% (n = 310,000) | AID 588676;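 active = calcium-response B-score plate-corrected more than 3 library SD below zero, starting fluorescence within 5 deviations, no agonist response on first addition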;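 note: peak minus trough fluorescence over baseline after final BAM8-22 challenge near maximal dose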
Target sequence (Q96LB2 whole entry, looked up): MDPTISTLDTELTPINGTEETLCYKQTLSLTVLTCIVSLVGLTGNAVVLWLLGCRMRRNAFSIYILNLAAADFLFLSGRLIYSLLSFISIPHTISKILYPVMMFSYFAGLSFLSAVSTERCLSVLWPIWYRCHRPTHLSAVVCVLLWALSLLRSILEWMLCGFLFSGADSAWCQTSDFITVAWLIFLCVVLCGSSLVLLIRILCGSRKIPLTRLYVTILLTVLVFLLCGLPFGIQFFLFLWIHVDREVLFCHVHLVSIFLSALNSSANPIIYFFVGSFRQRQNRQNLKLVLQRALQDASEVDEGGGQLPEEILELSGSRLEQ
RGS4 act: potentiators or activators of RGS4; actives 0.92% (n = 310,000); AID 463111; HEK293 M3R/inducible RGS4, carbachol calcium flux Fluo4; hits give low values; B-score at 10 µM;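 active = B-score of the integrated calcium signal more than 4 SD below the library mean, with starting fluorescence not abnormally high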;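 note: negative B-score means reduced calcium response which marks RGS4 activation or potentiation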
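test system = HEK293 cells with stable M3R and inducible RGS4 | schedule = recording 10 s baseline at 1 Hz, 100 s post-agonist | technique = Fluo4-AM (2 µM) calcium-flux fluorescence, kinetic read | measure = Agonist-evoked peak-minus-minimum fluorescence over baseline, integrated ratio, B score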
MrgX1 ag: human MrgX1 receptor agonism, primary screen; Q96LB2; MrgX1-HEK293 cells, Fluo-4 calcium fluorescence, agonist mode; hits give high values; B-score at 10 µM; actives 0.44% (n = 310,000);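 active = calcium response B-score plate-corrected fluorescence ratio at least 3 library SD, with starting fluorescence B-score inside 5 SD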
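Test system: HEK293 cells stably expressing human MrgX1 receptor; Input: fifteen thousand cells per well; Dosing: compound delivered in addition one of three; Schedule: overnight seeding, then 1 h dark dye loading; Technique: Fluo-4 NW calcium fluorescence; Measure: B-scored fluorescence response ratio; Controls: positive and negative controls per plate.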
RGS4 block: inhibitors of human RGS4. P49798. HEK293 M3R/RGS4 inducible, Fluo-4 calcium flux; hits give high values; triggered by carbachol at its EC20. B-score at 10 µM. actives 0.45% (n = 310,000);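 active = B-score, a plate-corrected calcium signal, over three deviations above library mean, with baseline fluorescence within five deviations of library mean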;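 note: RGS4 expression induced by doxycycline in cells with stable M3 receptor; B-score is computed from the integrated fluorescence ratio over baseline after carbachol; higher B-score means a larger calcium signal and so more RGS4 inhibition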
Target sequence (P49798 whole entry, looked up): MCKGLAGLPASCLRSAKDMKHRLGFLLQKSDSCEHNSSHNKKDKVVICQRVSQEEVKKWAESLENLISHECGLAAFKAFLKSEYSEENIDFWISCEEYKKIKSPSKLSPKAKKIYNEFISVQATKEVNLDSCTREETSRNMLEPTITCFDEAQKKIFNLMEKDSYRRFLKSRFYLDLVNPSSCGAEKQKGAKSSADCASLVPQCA
MrgX1 allo act: allosterically activates human MrgX1 receptor signaling; Q96LB2; AID 588675; B-score at 10 µM; actives 0.63% (n = 310,000); MrgX1-HEK293, Fluo-4 calcium flux, FDSS; hits give high values;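 active = plate-corrected calcium response at least 3 library SD above typical, normal starting fluorescence, not activating the receptor alone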;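 note: compound read alongside a low EC10 to EC30 dose of BAM8-22 agonist; peak minus trough fluorescence over baseline measured at the second addition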
Active calls of the source: *; i = inactive; nt = not tested or not shown.

SMILES	MrgX1 antag	RGS4 act	MrgX1 ag	RGS4 block	MrgX1 allo act
CCC1=C(OC(=O)N(CC)CC)N2C(=O)OC(=NCCOC)[C@]2(Cc2ccccc2)[C@H]2C1=CC[C@H]1C(=O)NC(=O)[C@H]12	i	i	i	i	i
CC(CNC(=O)c1cccs1)c1ccc([N+](=O)[O-])cc1 (stereo not given)	-4.6*	i	i	i	i
C/C(=N\N=C(N)N)c1ccc(Cl)c(Cl)c1	i	i	i	i	14*
CCN1C(=O)CS/C1=C(\C#N)S(=O)(=O)c1ccccc1	i	i	41*	i	i
Cc1ccc(C(=O)/C=C/N(C)C)o1	i	i	i	i	i
CCCCN1C[C@H](O)[C@@H](O)[C@H](O)[C@H]1CO	i	i	i	i	i
Cc1noc(NS(=O)(=O)c2ccc(N/C=C/C(=O)c3ccc4c(c3)OCO4)cc2)c1C	i	i	i	i	i
O=C(COc1ccc(Br)cc1)N(Cc1ccccc1)c1ccccn1	i	i	i	i	i
COc1ccc2c(COC(=O)c3cccc(S(=O)(=O)NCC(C)C)c3)cc(=O)oc2c1	i	-7.2*	i	i	i
CC(C)Cc1ccc(C(C)C(N)=NCCc2ccccc2)cc1 (stereo not given)	i	-7.1*	i	i	i
O=S(=O)(Nc1c(O)ccc2ccccc12)c1cccc2ccccc12	i	i	i	i	i
Cc1ccc(OCCn2c(=O)n(C)c3ccccc32)cc1	i	-7.2*	i	i	i
CCN(CC)C(=O)Cn1cc(C(=O)C(=O)N2CCN(Cc3ccc4c(c3)OCO4)CC2)c2ccccc21	i	i	i	i	i
N=c1c2cn[nH]c2nc(SCC(=O)c2ccc(Br)cc2)n1-c1ccc(Br)cc1	i	i	i	i	i
O=C(Cn1ccc([N+](=O)[O-])n1)Nc1ccccn1	i	i	i	i	i
CS(=O)(=O)N1CCN(C(=O)C2c3ccccc3Oc3ccccc32)CC1	i	-7.5*	i	i	i
O=C(NC(=S)Nc1cccc(S(=O)(=O)NC2=NCCC2)c1)c1cc(-c2ccco2)nc2ccccc12	-4.9*	i	i	i	i
COc1ccc(/C=N\NC(=O)c2cc3c(ccc4ccccc43)o2)cc1O	i	-7.2*	i	i	i
CC(NC(=O)/C=C/c1ccco1)c1nc2ccccc2n1Cc1ccccc1F (stereo not given)	-5.3*	i	i	i	i
O=C(OCn1ncc(Br)c(Br)c1=O)c1c(F)cccc1F	i	i	i	5.4*	i
Cc1ccc(-c2nc(C(=O)NCC3CCCO3)cc3c2[nH]c2ccccc23)cc1 (stereo not given)	i	-7*	i	i	i
COc1ccc(OC)c2c(=O)cc(C(=O)O)[nH]c12	i	i	i	i	i
CC(=O)N1CCN(c2ccc(NC(=O)C(C)Oc3ccc(Cl)cc3Cl)cc2)CC1 (stereo not given)	-7.1*	i	i	i	i
C=CCn1c(SCC(=O)Nc2sccc2C(N)=O)nc2sc(CC)cc2c1=O	i	i	i	i	i
CCn1c(-c2ccccc2Cl)nn(CC(=O)NCCc2ccccc2)c1=S	i	i	i	i	12*
SMILES	MrgX1 antag	RGS4 act	MrgX1 ag	RGS4 block	MrgX1 allo act
Cc1ccc(-n2nc3ccc(NC(=O)/C=C/c4ccco4)cc3n2)cc1	-6.3*	i	i	i	i
COC1=C(Nc2ccccc2)C(=O)c2ccccc2C1=O	i	i	i	i	10*
COC(=O)CCCC(=O)N1CCCC(CNS(=O)(=O)c2ccc(OC)cc2)C1 (stereo not given)	-4.6*	i	i	i	i
COc1cc(/C=C2/C(=O)c3cccc([N+](=O)[O-])c3C2=O)c(Br)cc1O	i	nt	35*	nt	i
Cc1nn(CCOc2ccccc2)c(=O)n1-c1ccc(Cl)cc1	i	i	i	i	11*
COc1ccc(CN2C3CCCC2CC(NC(=O)Nc2ccccc2)C3)cc1 (stereo not given)	i	i	i	i	i
Cc1onc(-c2ccccc2)c1C(=O)NCc1ccc2c(c1)OCO2	i	i	i	i	i
COc1ccc(CCN2C(=NC(=O)CCC(=O)O)SC3CS(=O)(=O)CC32)cc1OC (stereo not given)	-5.2*	i	i	i	i
N#CC1=C(N)SC(N)=C(C#N)C1Cc1ccccc1	i	i	i	i	i
COc1ccc(SCC(=O)c2cc(C)c(OC(=S)N(C)C)c(C)c2)cc1	i	-7*	i	i	i
COc1ccc(/C=N/Nc2ccc([N+](=O)[O-])cc2)cc1O	i	i	i	i	i
COc1ccc(C2C(C#N)=C(C)NC3=C2C(=O)c2ccccc23)cc1 (stereo not given)	i	-7.4*	i	i	i
CC(OC(=O)CCC1CCCCC1)C(=O)Nc1ccc(S(N)(=O)=O)cc1 (stereo not given)	i	i	i	i	i
C=CCNC(=S)NNC(=O)c1ccc([N+](=O)[O-])cc1	-7.9*	i	i	i	i
Cn1c(=O)n(CCc2ccccc2)c(=O)c2c1nc1n2CCCN1CCc1ccccc1	i	-7.7*	i	i	i
O=C1N(CN2CCN(Cc3ccccc3)CC2)c2ccccc2C12OCCCO2	i	i	i	i	i
Cc1ccc(NNC(=O)c2ccno2)cc1C	i	-7.5*	i	i	i
S=C(NCCN1CCOCC1)NC1CCCC1	i	i	i	i	i
O=C(Cc1cccs1)Nc1ccc(-c2nnn(CC(=O)N3CCOCC3)n2)cc1	-6.4*	i	i	i	i
COCCNC(=O)c1cc2c(s1)-c1ccc(Cl)cc1SC2	i	i	i	i	i
O=C(NCCO)C(=O)Nc1cc2c3c(c1)CC(=O)N3CCC2	i	i	i	i	i
CCOC(=O)c1cnn(-c2cccc(Cl)c2)c1N	i	i	i	i	i
Cn1c(SCC(=O)Nc2ccc(NC(=O)c3cccc(F)c3)cc2)nnc1-c1ccncc1	i	i	i	i	i
Cc1cc(/C=C(/C#N)c2nc3ccccc3[nH]2)c(C)n1-c1cccc([N+](=O)[O-])c1	i	-7.1*	i	i	i
COc1cc(NC(=O)c2cc3cccc(OC)c3o2)cc(C(=O)Nc2cccc(C(F)(F)F)c2)c1	-5.2*	-8.2*	i	i	i
CCN1/C(=C\c2ccc3cc(C)ccc3[n+]2CC)Sc2cc(C)c(C)cc21	nt	i	nt	i	nt
